Assay results as given in ChEMBL document CHEMBL4257504, “Tricyclic xanthine derivatives containing a basic substituent: adenosine receptor affinity and drug-related properties” (Medchemcomm, 2018).
pKi: −log10 of the molar value. ≈ marks a conversion by molar mass, not a printed value.

What was measured:
Adenosine receptor A1 = target: T1, Adenosine receptor A1 (Rattus norvegicus, UniProt P25099); experiment: Displacement of [3H]CCPA from adenosine A1 receptor in rat brain cortical membranes; assay type: cell membranes
T1 sequence (P25099 whole entry): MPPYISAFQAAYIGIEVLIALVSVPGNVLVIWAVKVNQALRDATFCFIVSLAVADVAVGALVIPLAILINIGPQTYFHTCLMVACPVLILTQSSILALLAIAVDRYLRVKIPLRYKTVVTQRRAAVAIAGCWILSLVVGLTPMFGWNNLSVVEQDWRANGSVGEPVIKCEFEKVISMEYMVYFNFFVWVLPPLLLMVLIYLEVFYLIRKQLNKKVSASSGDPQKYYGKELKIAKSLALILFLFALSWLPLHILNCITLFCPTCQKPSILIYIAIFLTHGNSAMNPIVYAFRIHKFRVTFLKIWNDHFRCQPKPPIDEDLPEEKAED
In short: (§1)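 Membrane radioligand binding: A1 in rat brain cortical membranes and A2A in rat brain striatal membranes, with human A1 and A2A in recombinant CHO cell membranes. Radioligands are [3H]CCPA for A1 and [3H]MSX-2 for A2A. Full concentration-inhibition curves use six to ten concentrations spanning three orders of magnitude, with at least three independent experiments.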

Adenosine receptor A2a = Adenosine receptor A2a (Rattus norvegicus, UniProt P30543); experiment: Displacement of [3H]MSX-2 from adenosine A2A receptor in rat brain striatal membranes; assay type: cell membranes, Striatum, Membrane; in short: as §1
Adenosine receptor A2b [1] = target: T2, Adenosine receptor A2b (Homo sapiens, UniProt P29275); experiment: […] from human adenosine A2B receptor expressed in CHO cell membranes; conditions: in the assay text read “[3H]PSB-603” for “[3H]PSB-602”
T2 sequence (P29275 whole entry): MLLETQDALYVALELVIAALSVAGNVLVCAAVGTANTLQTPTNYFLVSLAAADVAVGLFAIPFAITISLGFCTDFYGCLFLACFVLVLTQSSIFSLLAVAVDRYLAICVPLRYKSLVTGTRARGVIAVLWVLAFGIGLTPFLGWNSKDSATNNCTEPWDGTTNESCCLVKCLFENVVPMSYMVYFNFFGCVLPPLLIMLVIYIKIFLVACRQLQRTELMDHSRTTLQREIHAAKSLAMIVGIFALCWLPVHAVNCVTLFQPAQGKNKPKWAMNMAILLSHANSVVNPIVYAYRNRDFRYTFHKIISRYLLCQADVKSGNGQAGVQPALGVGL
In short: (§2)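 Membranes from CHO cells recombinantly expressing human A2B or A3 receptor. Radioligands are [3H]PSB-603 for A2B and [3H]PSB-11 for A3. Competition curves use six to ten test-compound concentrations spanning three orders of magnitude, with at least three independent experiments.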

Adenosine receptor A3 = target: T3, Adenosine receptor A3 (Homo sapiens, UniProt P0DMS8); experiment: Displacement of [3H]PSB-11 from human adenosine A3 receptor expressed in CHO cell membranes; in short: as §2
T3 sequence (P0DMS8 whole entry): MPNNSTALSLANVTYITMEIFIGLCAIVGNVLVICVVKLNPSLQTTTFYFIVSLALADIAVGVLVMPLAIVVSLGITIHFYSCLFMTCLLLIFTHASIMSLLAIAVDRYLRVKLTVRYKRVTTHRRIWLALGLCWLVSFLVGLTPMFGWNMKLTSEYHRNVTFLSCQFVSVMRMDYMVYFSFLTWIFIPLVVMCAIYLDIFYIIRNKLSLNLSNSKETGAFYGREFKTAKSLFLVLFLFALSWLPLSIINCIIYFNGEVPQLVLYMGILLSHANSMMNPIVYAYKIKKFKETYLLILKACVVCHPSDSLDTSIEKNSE

[2] = target: T4, Adenosine receptor A3 (Homo sapiens) (UniProt P0DMS8); experiment: Displacement of [3H]PSB-11 from human adenosine A3 receptor expressed in CHO cell membranes at 1 uM relative to control
T4 sequence (whole entry): T3 sequence (P0DMS8 whole entry)

[3] = target: T5, Adenosine receptor A2b (Homo sapiens) (UniProt P29275); experiment: Displacement of [3H]PSB-603 from human adenosine A2B receptor expressed in CHO cell membranes at 1 uM relative to control
T5 sequence (whole entry): T2 sequence (P29275 whole entry)

[4] = Solubility of compound in water after over night incubation by UV spectroscopic method; assay type: physicochemical
In short: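 Compound (10 mg, basic form) is suspended in 2 mL water, boiled 5 min, left overnight at 20 °C and filtered. The filtrate is diluted 10–80-fold in MeOH and read by UV in 90% MeOH/H2O. Concentration comes from seven-point standard curves (10^-3 to 10^-1 mg/mL) by linear regression, multiplied by the dilution factor.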

[5] = target: T6, Adenosine receptor A1 (Rattus norvegicus) (UniProt P25099); experiment: Displacement of [3H]CCPA from adenosine A1 receptor in rat brain cortical membranes at 1 uM relative to control; assay type: cell membranes
T6 sequence (whole entry): T1 sequence (P25099 whole entry)

Adenosine receptor A2b [6] = target: T2, Adenosine receptor A2b; experiment: Displacement of [3H]PSB-603 from human adenosine A2B receptor expressed in CHO cell membranes

Sequence of Adenosine receptor A2a (P30543 whole entry): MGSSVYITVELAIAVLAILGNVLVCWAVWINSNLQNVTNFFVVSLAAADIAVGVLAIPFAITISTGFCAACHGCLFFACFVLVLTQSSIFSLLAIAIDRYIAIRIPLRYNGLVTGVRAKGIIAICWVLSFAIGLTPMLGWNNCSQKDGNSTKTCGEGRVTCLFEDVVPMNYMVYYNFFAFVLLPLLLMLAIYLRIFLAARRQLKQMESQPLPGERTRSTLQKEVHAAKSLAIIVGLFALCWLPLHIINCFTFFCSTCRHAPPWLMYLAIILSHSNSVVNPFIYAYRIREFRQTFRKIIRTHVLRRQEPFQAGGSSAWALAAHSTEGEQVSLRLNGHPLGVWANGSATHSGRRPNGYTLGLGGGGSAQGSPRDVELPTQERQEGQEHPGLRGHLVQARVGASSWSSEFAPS

Compound | pKi (Adenosine receptor A1) | pKi (Adenosine receptor A2a) | pKi (Adenosine receptor A2b [1]) | pKi (Adenosine receptor A3) | inhibition [2] [%] | inhibition [3] [%] | solubility [4] [µM] | inhibition [5] [%] | pKi (Adenosine receptor A2b [6])
CCCn1c(=O)c2c(nc3n2CCCN3CCc2ccc(OCC(=O)NCCN3CCOCC3)cc2)n(CCC)c1=O | 6.29 | 5.95 | 6.04 | < 6.00 | 21 | – | – | – | –
CCCCn1c(=O)c2c(nc3n2CCCN3CCc2ccc(OCC(=O)NCCN3CCOCC3)cc2)n(CCCC)c1=O | 6.74 | 6.17 | 6.53 | < 6.00 | 46 | – | – | – | –
CCCn1c(=O)c2c(nc3n2CCCN3CCc2ccc(OCC(=O)NCCCn3ccnc3)cc2)n(CCC)c1=O | 6.22 | 6.20 | 6.06 | 6.00 | – | – | – | – | –
CCCCn1c(=O)c2c(nc3n2CCCN3CCc2ccc(OCC(=O)NCCc3ccccn3)cc2)n(CCCC)c1=O | 6.42 | 5.97 | < 6.00 | < 6.00 | 44 | 39 | – | – | –
CCCn1c(=O)c2c(nc3n2CCCN3CCc2ccc(OCC(=O)NCc3cccc(Cl)c3)cc2)n(CCC)c1=O | 5.86 | 6.09 | < 6.00 | 6.24 | – | 22 | – | – | –
CCCn1c(=O)c2c(nc3n2CCCN3CCc2ccc(OCC(=O)NCCN(CC)CC)cc2)n(CCC)c1=O | 6.92 | 6.57 | 6.75 | 6.29 | – | – | 1080 (≈ 615 µg/mL) | – | –
CCCCn1c(=O)c2c(nc3n2CCCN3CCc2ccc(OCC(=O)NCc3ccccc3)cc2)n(CCCC)c1=O | 6.49 | 5.89 | 6.24 | 6.22 | – | – | – | – | –
CCCCn1c(=O)c2c(nc3n2CCCN3CCc2ccc(OCC(=O)NCCCNC3CCCCC3)cc2)n(CCCC)c1=O | 6.93 | 5.90 | 6.67 | 6.45 | – | – | – | – | –
CCCn1c(=O)c2c(nc3n2CCCN3CCc2ccc(OCC(=O)NCCCN3CCCC3)cc2)n(CCC)c1=O | 6.84 | 6.49 | 6.34 | < 6.00 | 33 | – | – | – | –
CCCn1c(=O)c2c(nc3n2CCCN3CCc2ccc(OCC(=O)NCCc3ccc(S(N)(=O)=O)cc3)cc2)n(CCC)c1=O | 5.00 | 5.73 | < 6.00 | < 6.00 | 28 | 30 | – | 45 | –
CCCn1c(=O)c2c(nc3n2CCCN3CCc2ccc(OCC(=O)NCc3ccccc3)cc2)n(CCC)c1=O | < 5.00 | 5.49 | < 6.00 | < 6.00 | 34 | 22 | – | 26 | –
CCCn1c(=O)c2c(nc3n2CCCN3CCc2ccc(OCC(=O)NCCCNC3CCCCC3)cc2)n(CCC)c1=O | 6.84 | 6.47 | – | 6.34 | – | – | – | – | 6.51
CCCCn1c(=O)c2c(nc3n2CCCN3CCc2ccc(OCC(=O)NCc3cccc(Cl)c3)cc2)n(CCCC)c1=O | 6.16 | 5.19 | < 6.00 | < 6.00 | 42 | 18 | – | – | –
CCCn1c(=O)c2c(nc3n2CCCN3CCc2ccc(OCC(=O)NCCc3ccccn3)cc2)n(CCC)c1=O | 6.25 | 5.87 | < 6.00 | < 6.00 | 31 | 39 | – | – | –
CCCCn1c(=O)c2c(nc3n2CCCN3CCc2ccc(OCC(=O)NCc3cccc(OC)c3)cc2)n(CCCC)c1=O | 5.80 | 5.79 | < 6.00 | < 6.00 | 41 | 41 | – | – | –
CCCCn1c(=O)c2c(nc3n2CCCN3CCc2ccc(OCC(=O)NCc3ccc(Cl)cc3)cc2)n(CCCC)c1=O | 6.23 | 5.14 | < 6.00 | < 6.00 | 23 | 31 | – | – | –
CCCn1c(=O)c2c(nc3n2CCCN3CCc2ccc(OCC(=O)NCCCN(CC)CC)cc2)n(CCC)c1=O | 6.87 | 6.52 | – | < 6.00 | 36 | – | 823 (≈ 479 µg/mL) | – | 6.47
CCCCn1c(=O)c2c(nc3n2CCCN3CCc2ccc(OCC(=O)NCCN(CC)CC)cc2)n(CCCC)c1=O | 7.29 | 6.62 | – | 6.81 | – | – | 189 (≈ 113 µg/mL) | – | 6.95
CCCn1c(=O)c2c(nc3n2CCCN3CCc2ccc(OCC(=O)NCc3ccc(F)cc3)cc2)n(CCC)c1=O | < 5.00 | 5.87 | < 6.00 | < 6.00 | 41 | 31 | – | 37 | –
CCCCn1c(=O)c2c(nc3n2CCCN3CCc2ccc(OCC(=O)NCCCn3ccnc3)cc2)n(CCCC)c1=O | 6.71 | 6.24 | 6.56 | 6.06 | – | – | – | – | –
CCCn1c(=O)c2c(nc3n2CCCN3CCc2ccc(OCC(=O)NCCN3CCCC3)cc2)n(CCC)c1=O | 6.95 | 6.26 | – | 6.29 | – | – | – | – | 6.71
CCCCn1c(=O)c2c(nc3n2CCCN3CCc2ccc(OCC(=O)NCCc3ccc(S(N)(=O)=O)cc3)cc2)n(CCCC)c1=O | < 5.00 | 5.64 | < 6.00 | < 6.00 | 23 | 31 | – | 27 | –
